{
  "source": "ChEMBL document CHEMBL1122278",
  "about": "“Gastric antisecretory 9H-xanthen-9-amines” (1983)",
  "key": {"Canis familiaris [1]": {"test_system": "Canis familiaris", "assay": "Effect on pentagastrin-induced acid secretion in gastric fistula dogs, at 1 mg/kg, iv for 2 h", "assay_type": "functional, Canis lupus familiaris, Stomach", "procedure,_shortened": "(§1)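 Four chronic gastric fistula dogs (11.2–16.2 kg), fasted 24 h, saline infused via saphenous vein, then pentagastrin 8 (μg/kg)/h for maximal stimulation. After 1 h acid plateau, compound given 1 mg/kg iv in PEG 200. Juice collected at 15-min intervals and centrifuged; titratable acid output from volume × titre, as mean ± SE, equivalents per hour.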"}, "Rattus norvegicus [2]": {"test_system": "Rattus norvegicus", "assay": "Antisecretory activity in PLR after pre-incubation in gastric juice at pH 1.0 for 30 min at 15 mg/kg dose, measured as acid titreated", "assay_type": "functional", "procedure,_shortened": "(§2)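 Male Carworth Farms rats (270–360 g), fasted 18 h with water, pylorus ligated under ether. Compound in PEG 200 (80 mg/mL) added to gastric juice from separate 4-h ligated rats (stored frozen) at 7.5 mg/mL, juice neutralized with 1.0 N NaOH before or after addition, or left untreated (pH 1.0). Given intraduodenally right after ligation. Juice collected 2 h later; volume, titre (NaOH to pH 7.4), output = volume × titre.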"}, "Rattus norvegicus [3]": {"test_system": "Rattus norvegicus", "assay": "Antisecretory activity in PLR after preincubation in gastric juice at pH 1.0 for 2 min at 15 mg/kg dose, measured as acid titreated", "assay_type": "functional", "procedure,_shortened": "as §2"}, "Rattus norvegicus [4]": {"test_system": "Rattus norvegicus", "assay": "Antisecretory activity in PLR after pre-incubation in gastric juice at pH 1.0 for 30 min at 15 mg/kg dose, measured as acid output", "assay_type": "functional", "procedure,_shortened": "as §2"}, "Rattus norvegicus [5]": {"test_system": "Rattus norvegicus", "assay": "Antisecretory activity in PLR after pre-incubation in gastric juice at pH 1.0 for 60 min at 15 mg/kg dose, measured as acid titreated", "assay_type": "functional", "procedure,_shortened": "as §2"}, "Rattus norvegicus [6]": {"test_system": "Rattus norvegicus", "assay": "Effect of peroral administration of compound on acid secretion inhibition in the PLR; Value ranges from 4.7-14.9", "assay_type": "functional", "procedure,_shortened": "(§3)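 Rats (male Carworth Farms, 270–360 g) fasted 18 h; compound in PEG 200 by gavage 1 h before pylorus ligation under ether, six per group. Gastric contents collected 2 h post-ligation; pH, volume, titre (NaOH to pH 7.4) measured, output = volume × titre.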"}, "Rattus norvegicus [7]": {"test_system": "Rattus norvegicus", "assay": "Effect of peroral administration of compound on acid secretion inhibition in the PLR; NS means no significant dose response.", "assay_type": "functional, organism-based", "procedure,_shortened": "as §3"}, "Rattus norvegicus [8]": {"test_system": "Rattus norvegicus", "assay": "Effect of intravenous administration of compound on acid secretion inhibition in the PLR; Value ranges from 0.3-2.7", "assay_type": "functional", "procedure,_shortened": "(§4)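 Male Carworth Farms rats (270–360 g), fasted 18 h, pylorus ligated under ether; compound in PEG 200 given intravenously at ligation, six rats per group. Gastric contents taken 2 h after ligation, centrifuged, titrated with NaOH to pH 7.4; output = volume × titre.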"}, "Rattus norvegicus [9]": {"test_system": "Rattus norvegicus", "assay": "Effect of intravenous administration of compound on acid secretion inhibition in the PLR; Value ranges from 0.9-5.3", "assay_type": "functional", "procedure,_shortened": "as §4"}, "Rattus norvegicus [10]": {"test_system": "Rattus norvegicus", "assay": "Antisecretory activity in PLR after pre-incubation in gastric juice at pH 1.0 for 2 min at 15 mg/kg dose, measured as volume", "assay_type": "functional", "procedure,_shortened": "as §2"}, "Rattus norvegicus [11]": {"test_system": "Rattus norvegicus", "assay": "Antisecretory activity in PLR after preincubation in gastric juice at pH 1.0 for 60 min at 15 mg/kg dose, measured as volume", "assay_type": "functional", "procedure,_shortened": "as §2"}, "Rattus norvegicus [12]": {"test_system": "Rattus norvegicus", "assay": "Antisecretory activity in PLR after pre-incubation in gastric juice at pH 1.0 for 2 min at 15 mg/kg dose, measured as acid output", "assay_type": "functional", "procedure,_shortened": "as §2"}, "Rattus norvegicus [13]": {"test_system": "Rattus norvegicus", "assay": "Antisecretory activity in PLR after pre-incubation in gastric juice at pH 1.0 for 60 min at 15 mg/kg dose, measured as acid output", "assay_type": "functional", "procedure,_shortened": "as §2"}, "Rattus norvegicus [14]": {"test_system": "Rattus norvegicus", "assay": "Gastric antisecretory activity in pylorus-ligated rat at a concentration of 50 mg/kg perorally, expressed as increase in mean pH.", "assay_type": "functional", "conditions": "route oral", "procedure,_shortened": "(§5)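 Male Carworth Farms rats (270–360 g), fasted 18 h with water; compound in PEG 200 by gavage 1 h before pylorus ligation under ether. Killed 2 h after ligation; juice centrifuged, volume and pH measured, supernatant titrated with NaOH to pH 7.4, output = volume × titre. Mean of six to seven animals against controls.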"}, "Rattus norvegicus [15]": {"test_system": "Rattus norvegicus", "assay": "Effect of intraduodenal administration of compound on acid secretion inhibition in the PLR; Value ranges from 1.4-7.8", "assay_type": "functional"}, "Canis familiaris [16]": {"test_system": "Canis familiaris", "assay": "Effect on pentagastrin-induced acid secretion in gastric fistula dogs, at 1 mg/kg, iv for 1 h", "assay_type": "functional, Canis lupus familiaris, Stomach", "procedure,_shortened": "as §1"}, "Rattus norvegicus [17]": {"test_system": "Rattus norvegicus", "assay": "Antisecretory activity in PLR after pre-incubation in neutralized juice for 60 min at 15 mg/kg dose, measured as acid output", "assay_type": "functional", "procedure,_shortened": "as §2"}, "Rattus norvegicus [18]": {"test_system": "Rattus norvegicus", "assay": "Effect of intraduodenal administration of compound on acid secretion inhibition in the PLR; Value ranges from 0.8-4.8", "assay_type": "functional"}, "Rattus norvegicus [19]": {"test_system": "Rattus norvegicus", "assay": "Gastric antisecretory activity in pylorus ligated rat at a concentration of 50 mg/kg perorally, expressed as % decrease in mean titratable acid output of gastric juice in treated vs. control groups.", "assay_type": "functional", "conditions": "route oral", "procedure,_shortened": "as §5"}, "Rattus norvegicus [20]": {"test_system": "Rattus norvegicus", "assay": "Antisecretory activity in PLR after pre-incubation in neutralized juice for 60 min at 15 mg/kg dose, measured as acid titreated", "assay_type": "functional", "procedure,_shortened": "as §2"}, "Rattus norvegicus [21]": {"test_system": "Rattus norvegicus", "assay": "Antisecretory activity in PLR after pre-incubation in neutralized juice for 60 min at 15 mg/kg dose, measured as volume", "assay_type": "functional", "procedure,_shortened": "as §2"}, "Canis familiaris [22]": {"test_system": "Canis familiaris", "assay": "Effect on pentagastrin-induced acid secretion in gastric fistula dogs, at 1 mg/kg, iv for 3 h", "assay_type": "functional, Canis lupus familiaris, Stomach", "procedure,_shortened": "as §1"}, "Rattus norvegicus [23]": {"test_system": "Rattus norvegicus", "assay": "Antisecretory activity in PLR after pre-incubation in gastric juice at pH 1.0 for 30 min at 15 mg/kg dose, measured as volume"}},
  "data": [
    {"smiles": "CCN1CCCC(NC2c3ccccc3Oc3ccccc32)C1", "note": "(stereo unspecified)", "values": [
      {"measurement": "Acid output", "setting": "Canis familiaris [1]", "result": 2.46, "unit": "u equiv hr-1"},
      {"measurement": "Change", "setting": "Canis familiaris [1]", "result": -80, "unit": "%"},
      {"measurement": "Acid titer", "setting": "Rattus norvegicus [2]", "result": 62, "unit": "m equiv l-1"},
      {"measurement": "Acid titer", "setting": "Rattus norvegicus [3]", "result": 43, "unit": "m equiv l-1"},
      {"measurement": "Acid output", "setting": "Rattus norvegicus [4]", "result": 367, "unit": "u equiv 2hr-1"},
      {"measurement": "Acid titer", "setting": "Rattus norvegicus [5]", "result": 59, "unit": "m equiv l-1"},
      {"measurement": "ED50", "setting": "Rattus norvegicus [6]", "result": 8.9, "unit": "mg/kg"},
      {"measurement": "ED50", "setting": "Rattus norvegicus [7]", "result": "Not significant"},
      {"measurement": "ED50", "setting": "Rattus norvegicus [8]", "result": 1.2, "unit": "mg/kg"},
      {"measurement": "ED50", "setting": "Rattus norvegicus [9]", "result": 2.3, "unit": "mg/kg"},
      {"measurement": "Volume", "setting": "Rattus norvegicus [10]", "result": 4.6, "unit": "mL"},
      {"measurement": "Volume", "setting": "Rattus norvegicus [11]", "result": 5.6, "unit": "mL"},
      {"measurement": "Acid output", "setting": "Rattus norvegicus [12]", "result": 191, "unit": "u equiv 2hr-1"},
      {"measurement": "Acid output", "setting": "Rattus norvegicus [13]", "result": 324, "unit": "u equiv 2hr-1"},
      {"measurement": "Delta pH", "setting": "Rattus norvegicus [14]", "result": 5.6},
      {"measurement": "ED50", "setting": "Rattus norvegicus [15]", "result": 3.8, "unit": "mg/kg"},
      {"measurement": "Acid output", "setting": "Canis familiaris [16]", "result": 3.37, "unit": "u equiv hr-1"},
      {"measurement": "Change", "setting": "Canis familiaris [16]", "result": -72, "unit": "%"},
      {"measurement": "Acid output", "setting": "Rattus norvegicus [17]", "result": 70, "unit": "u equiv 2hr-1"},
      {"measurement": "ED50", "setting": "Rattus norvegicus [18]", "result": 2.3, "unit": "mg/kg"},
      {"measurement": "Delta TAO", "setting": "Rattus norvegicus [19]", "result": 98},
      {"measurement": "Acid titer", "setting": "Rattus norvegicus [20]", "result": 26, "unit": "m equiv l-1"},
      {"measurement": "Volume", "setting": "Rattus norvegicus [21]", "result": 2.5, "unit": "mL"},
      {"measurement": "Acid output", "setting": "Canis familiaris [22]", "result": 4.6, "unit": "u equiv hr-1"},
      {"measurement": "Change", "setting": "Canis familiaris [22]", "result": -62, "unit": "%"},
      {"measurement": "Volume", "setting": "Rattus norvegicus [23]", "result": 6, "unit": "mL"}
    ]}
  ]
}
